Results on eight compounds are retold here after ChEMBL document CHEMBL1255525, “Fluorinated 2'-hydroxychalcones as garcinol analogs with enhanced antioxidant and anticancer activities” (Bioorg Med Chem Lett, 2010).

pIC50: −log10 of the molar value.

In one data set the test system is BXPC-3. The experiment in a line: Cytotoxicity against human BxPC3 cells expressing COX2 after 24 hrs by MTT assay. It counts as functional, cell-based. Conditions: BXPC-3, 24 h. The essentials: (§1)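 Cells grown at 37 °C, 5% CO₂, with penicillin (50 U/ml), streptomycin and 10% fetal calf serum; lines STR-authenticated. 3 × 10³ cells seeded per well. Compounds in DMSO added 24 h after seeding. Eight replicate wells per treatment; experiments repeated at least three times. End-point: MTT 0.5 mg/ml, 2 h at 37 °C, then DMSO 30 min at room temperature; absorbance read.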

The nature of data set [1]: Lipophilicity, log P of the compound. Particulars: octanol/water. It counts as physicochemical.
Data set [2] can be described thus: Antioxidant activity against superoxide dismutase like activity after 15 mins by NBT spectrometric assay. It counts as functional. The essentials:
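Superoxide-scavenging (SOD-like) activity by NBT method, run in triplicate. Mix of 2.1 ml 0.2 M Tris buffer and 1 ml NBT with test solution, held on ice 15 min. KO₂ (1.5 ml) then added with stirring. Absorbance at 560 nm read every 30 s over 5 min. Ascorbic acid as standard.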

For another data set, the system named is BT-20. The experiment in a line: Cytotoxicity against human estrogen receptor-deficient BT20 cells after 24 hrs by MTT assay. Particulars: BT-20, 24 h. It counts as functional, cell-based. The essentials:
as §1
A general note: Tetrazolium dyes change colour on reduction, which living cells bring about.

The term pIC50 denotes the IC50 on a negative log10 scale, so that one unit is a factor of ten. Low values mean a high IC50, high ones a low IC50. By logP is commonly meant the decadic logarithm of the partition coefficient of the neutral form, usually between octanol and water.

Consider `O=C(/C=C/c1ccc(F)c(F)c1)c1ccccc1O`, for which the values for the pIC50 (with BXPC-3; in data set [2]; with BT-20) were 4.57, 5.25 and 4.48, respectively. The compound further displayed a logP in data set [1] of 3.51.
As for `O=C(/C=C/c1ccc(O)cc1O)c1ccccc1O`, the values for the pIC50 (with BXPC-3; in data set [2]; with BT-20) were 4.16, 5.22 and 4.28, respectively. In data set [1], this compound came in with a logP of 2.42.
Consider `O=C(/C=C/c1ccc(F)cc1F)c1ccccc1O`, for which the negative logarithm of the IC50 (pIC50) was 4.73 with BXPC-3, 5.28 in data set [2] and 4.58 with BT-20. In data set [1], this compound yielded a logP of 3.51.
In the case of `O=C(/C=C/c1ccc(O)c(O)c1O)c1ccccc1O`, the figures for the pIC50 (with BXPC-3; in data set [2]; with BT-20) were 3.67, 4.86 and 4.21, respectively. The compound further registered a lipophilicity (logP) in data set [1] of 2.03.
`O=C(/C=C/c1ccc(F)c(F)c1F)c1ccccc1O`: the pIC50 in the data set with BXPC-3 is 4.46; in data set [2] it was 5.14; in the data set with BT-20 it was 4.25. Further, in data set [1], the logP amounted to 3.67.
For the compound `O=C(/C=C/c1ccc(O)c(O)c1)c1ccccc1O`, the results for the pIC50 (with BXPC-3; in data set [2]; with BT-20) were 4.11, 5.03 and 4.19, respectively. For the same compound, the logP in data set [1] turned out to be 2.42.
`O=C1O[C@H]([C@@H](O)CO)C(O)=C1O` [ASCORBIC ACID] showed a pIC50 in data set [2] of 5.27.
Turning to `O=C(/C=C/c1ccccc1)c1ccccc1` [CHALCONE], the logP in data set [1] stood at 3.2.
